TRPML3 agonist = human TRPML3 channel agonists, primary screen, cell-based, HEK293 TRPML3-YFP, Fluo-8 calcium fluorescence, 3 µM; activation, % at 3 µM; Mucolipin-3 (Homo sapiens), Q8TDD5; AID 1448, 2008; 100% = the carbachol control signal; hit rate 0.29% among 220,000;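 active = activation above its plate's cutoff, the mean activation of the plate's test wells plus 3 SD, cut at about 12% in these data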;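 also: 0% = DMSO only wells and 100% = carbachol wells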
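Test system: HEK293 cells stably carrying human TRPML3-YFP; Doses: single dose, 3 µM final nominal compound, 0.3% DMSO final; Schedule: dye loading 1 h 37 °C then 30 min ambient, 125 s read; Technique: Fluo-8 calcium fluorescence; Benchmarks: high control carbachol 87 µM, low control DMSO.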
V1aR counter = agonists of human V1a receptor, primary screen, counter-screen for OXTR agonist project, fluorescence, CHO-V1R cells. Vasopressin V1a receptor (Homo sapiens), P37288. Fluo-8 calcium fluorescence, agonist mode; 0% DMSO, 100% 3 nM vasopressin. activation, % at 3 µM. hit rate 0.25% among 320,000. AID 2797, 2010;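 active = activation above the mean activation of all tested compounds plus 3 SD, per screening run, cut at about 20% in these data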;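 also: signal is peak over basal fluorescence ratio across a 100 second FLIPR read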
Target sequence (P37288 whole entry, looked up): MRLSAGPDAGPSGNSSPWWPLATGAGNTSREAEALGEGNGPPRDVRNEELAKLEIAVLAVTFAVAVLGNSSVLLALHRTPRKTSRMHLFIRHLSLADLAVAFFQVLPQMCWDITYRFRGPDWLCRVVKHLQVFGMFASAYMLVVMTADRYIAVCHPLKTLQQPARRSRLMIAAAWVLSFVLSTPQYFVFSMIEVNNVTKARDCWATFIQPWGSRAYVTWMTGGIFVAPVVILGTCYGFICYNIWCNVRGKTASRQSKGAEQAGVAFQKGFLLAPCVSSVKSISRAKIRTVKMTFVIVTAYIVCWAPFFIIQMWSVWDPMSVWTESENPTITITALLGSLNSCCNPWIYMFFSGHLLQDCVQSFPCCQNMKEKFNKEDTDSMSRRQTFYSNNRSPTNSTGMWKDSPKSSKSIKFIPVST
OXTR potentiate = human OXTR potentiators, primary screen, fluorescence, CHO-OTR cells, Fluo-8 calcium | Fluo-8 calcium fluorescence, potentiator mode; 0% = oxytocin EC15, 100% = EC100 | hit rate 0.061% among 320,000 | activation, % at 3 µM;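 active = activation above that plate's cutoff, the mean activation of tested compounds plus 3 SD, cut at about 6.6% in these data, passing the limit was not always enough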;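 also: 100% uses oxytocin at 75 nM as the full agonist control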
Target sequence (P30559 whole entry, looked up): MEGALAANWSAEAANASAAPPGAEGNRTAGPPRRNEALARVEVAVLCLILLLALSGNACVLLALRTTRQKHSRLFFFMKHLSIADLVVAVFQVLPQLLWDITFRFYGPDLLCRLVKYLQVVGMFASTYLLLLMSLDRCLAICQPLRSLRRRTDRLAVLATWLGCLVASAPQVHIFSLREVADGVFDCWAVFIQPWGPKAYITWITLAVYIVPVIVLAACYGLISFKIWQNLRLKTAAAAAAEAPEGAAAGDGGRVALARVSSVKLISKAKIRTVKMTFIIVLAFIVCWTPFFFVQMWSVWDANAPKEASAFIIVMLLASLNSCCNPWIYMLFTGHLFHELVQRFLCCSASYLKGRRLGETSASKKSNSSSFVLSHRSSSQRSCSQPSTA
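Material: CHO-OTR cells, human receptor; compound dosing: single dose, 3.0 µM nominal final compound concentration; schedule: 6 min compound pre-incubation at room temperature, 100 s kinetic read; measured by: kinetic Fluo-8 calcium fluorescence; read-out basis: % activation vs EC15 and EC100 oxytocin; controls: EC15 oxytocin alone as 0%, 75 nM oxytocin as 100%; replicates: singlicate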
zfTRPN1 agonist = zebrafish TRPN1 channel agonists, primary screen, cell-based, HEK293, calcium fluorescence; activation, % at 3 µM; HEK293 zebrafish TRPN1-YFP, Fluo-8 calcium fluorescence; 100% = response to 87 µM carbachol; hit rate 0.18% among 220,000; transient receptor potential cation channel N1 (TRPN1/NompC), Danio rerio;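 active = activation above its plate's cutoff, the mean activation of test wells on that plate plus 3 SD, cut at about 19% in these data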;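 also: 0% = DMSO alone and 100% = 87 µM carbachol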
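Control set: carbachol 87 µM as high control, DMSO as low control; system: HEK293 stable line with zebrafish TRPN1-YFP; read-out: % activation versus carbachol response; detection: intracellular calcium fluorescence with Fluo-8; doses: single test compound dose, 3 µM nominal, 0.3% DMSO; schedule: dye 1 h 37 °C plus 30 min RT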
OXTR ag = human OXTR agonists, primary screen, fluorescence, CHO-OTR cells, Fluo-8 calcium; Fluo-8 calcium fluorescence; normalized: DMSO 0%, oxytocin 100%; activation, % at 3 µM; hit rate 0.32% among 320,000;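 active = activation above the mean of all tested compounds plus 3 SD, cutoff set per screening run, cut at about 20% in these data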;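 also: peak over basal fluorescence ratio from a 100 s FLIPR kinetic read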
TRPN1 ag 2 = zebrafish TRPN1 channel agonists, counter-screen for TRPML3 agonist project, cell-based, HEK293 TRPN1-YFP, Fluo-8 calcium | hit rate 10% among 310 | activation, % at 3 µM | shares compounds with TRPML3 agonist | Fluo-8 calcium fluorescence; scaled: carbachol wells 100%, DMSO wells 0%;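 active = mean activation over replicates above a set limit taken from the earlier TRPN1 channel primary screen, cut at about 19% in these data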;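 also: 100% = carbachol and 0% = 0.3% DMSO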
TRPML3 ag conf = human TRPML3 channel agonists, confirmation, cell-based, HEK293 TRPML3-YFP, Fluo-8 calcium, triplicate; hit rate 80% among 310; Fluo-8 calcium fluorescence; 100% set by carbachol, 0% by DMSO; shares compounds with TRPML3 agonist; activation, % at 3 µM; AID 1526, 2009;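 active = activation above a set limit derived from the earlier primary screen, cut at about 12% in these data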
OXTR ag confirm = human OXTR agonists, confirmation, fluorescence, CHO-OTR cells, triplicate | shares compounds with OXTR ag | Fluo-8 calcium fluorescence, agonist | activation, % at 3 µM | hit rate 20% among 390 | AID 434963, 2010;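 active = mean activation above about 20% derived from the earlier single-dose screen, limit read from the data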;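 also: peak over minimum fluorescence ratio per well during a 100 second FLIPR read; 0% = DMSO alone and 100% = oxytocin high control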
V1R ag counter 3x = V1a receptor agonists, calcium signal, counter-screen for OXTR agonist project, triplicate, fluorescence, CHO-V1R cells. activation, % at 3 µM. AID 434991, 2010. Fluo-8 calcium fluorescence. shares compounds with OXTR ag. hit rate 10% among 390;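 active = mean activation over triplicate exceeds the hit threshold set in the earlier primary screen, cut at about 20% in these data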;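 also: peak over basal fluorescence ratio within a 100 second read; 0% = DMSO alone and 100% = 3 nM vasopressin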
V1aR agonist cf = V1a receptor agonists, calcium signal, confirmation, Fluo-8 calcium fluorescence, CHO-V1R cells | agonist | activation, % at 3 µM | AID 434964, 2010 | hit rate 20% among 180 | shares compounds with V1aR counter;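 active = average activation exceeds primary screen hit cutoff, cut at about 21% in these data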;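 also: peak over basal fluorescence ratio during a 100 s FLIPR read; 0% = DMSO only wells and 100% = 3 nM vasopressin wells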
OXTR counter = human OXTR agonists, counter-screen for V1R agonist project, fluorescence, CHO-OTR cells, triplicate; shares compounds with V1aR counter; AID 434969, 2010; Fluo-8 calcium fluorescence; hit rate 10% among 180; activation, % at 3 µM;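 active = mean activation over three repeats above the cutoff from the earlier oxytocin receptor agonist screen, cut at about 20% in these data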;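 also: peak over minimum fluorescence ratio within a 100 second FLIPR read; 0% = DMSO only wells and 100% = oxytocin high control wells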
Numbers without * were called inactive; x = no result given. An excerpt weighted towards active compounds, which were near 0.55% of everything screened.

SMILES | TRPML3 agonist | V1aR counter | OXTR potentiate | zfTRPN1 agonist | OXTR ag | TRPN1 ag 2 | TRPML3 ag conf | others
Cc1ccc(NS(=O)(=O)c2ccc(C(=O)N3CCCCCCC3)cc2)cc1 | x | 15.2 | -14.2 | x | 8.1 | x | x
COc1cccc(N2C(=NC(=O)COc3ccccc3)SC3CS(=O)(=O)CC32)c1 (configuration not stated) | x | 1.9 | -1.8 | x | 2.6 | x | x
COc1ccc(C(=O)Nc2ccc(S(=O)(=O)N3CCCCC3C)cc2)c(OC)c1OC (configuration not stated) | 70.0* | 3.3 | -6.4 | 1.3 | 3.4 | 0.7 | 83.3*
CCCOc1ccc(C=Nc2ccc(OC)c(S(=O)(=O)N3CCOCC3)c2)c(O)c1 | x | -0.3 | 9.9 | x | 0.6 | x | x
COc1c(S(=O)(=O)N2CCCC2)ccc(Cl)c1Cl | 11.5* | -0.3 | -7.4 | 0.4 | -1.2 | -0.5 | 7.5
COC(=O)c1cc(-c2ccc(S(=O)(=O)N3CCCCC3)cc2)c(C(F)(F)F)s1 | 15.8* | 0.2 | -13.5 | -0.4 | -2.7 | -0.7 | 19.4*
Cc1nnc(SCC(=O)N(CC(C)C)C2CCS(=O)(=O)C2)s1 (configuration not stated) | x | 0.3 | -1.7 | x | -0.4 | x | x
CCOC(=O)C1=NN(C(=O)c2ccc(OC)cc2)C(O)(c2ccc(Cl)cc2)C1 (configuration not stated) | -0.5 | 6.3 | -10.2 | -0.3 | 10.2 | x | x
O=C(COC(=O)c1cc(S(=O)(=O)N2CCOCC2)c(Cl)cc1Cl)NCc1ccco1 | x | 0.9 | -7.6 | x | 0.6 | x | x
CCN(CC)c1ccc(NC(=O)COc2ccc(N(C)S(=O)(=O)c3cccs3)cc2)cc1 | 14.3* | 0.1 | -20.0 | -1.1 | -0.7 | 0.7 | 27.7*
O=c1cc(C(F)(F)F)[nH]c2ccc(OC(F)(F)F)cc12 | 11.8* | 8.5 | -21.1 | 16.8 | 16.2 | 26.4* | 9.0
O=S(=O)(N1CCCCC1)N1CCN(c2cc(Cl)ccc2Cl)CC1 | 18.6* | -0.1 | -13.5 | -1.3 | -1.6 | -0.6 | 96.3*
CN(C)c1ccc(C(=O)/C=C/c2ccc(Br)cc2)cc1 | 0.3 | 0.0 | -8.9 | -0.1 | -0.9 | x | x
O=C(CCl)Nc1ncc(S(=O)(=O)c2ccc([N+](=O)[O-])cc2)s1 | x | 3.2 | -2.8 | x | 4.9 | x | x
O=C(COc1ccccc1[N+](=O)[O-])N(Cc1ccco1)C1CCS(=O)(=O)C1 (configuration not stated) | x | 0.0 | -1.7 | x | -0.2 | x | x
O=C1c2cccc3c(N4CCCCC4)ccc(c23)C(=O)N1CCO | 12.8* | 22.3* | -24.6 | 8.2 | 15.7 | 18.2 | 10.3 | V1aR agonist cf=31.7*;OXTR counter=18.5
COc1ccc(NC(=O)CNC(=O)C23CC4CC(CC(C4)C2)C3)c(OC)c1 | x | 0.6 | -9.6 | x | -0.4 | x | x
CCOC(=O)N1CCC(N2C(=O)c3ccccc3C2Nc2ccc(S(=O)(=O)N3CCCCC3)cc2)CC1 (configuration not stated) | 14.6* | 0.9 | -5.2 | 2.2 | -0.2 | 1.3 | 9.8
CC1CCN(S(=O)(=O)c2ccc(Br)s2)CC1 | 19.7* | -1.3 | -7.2 | -0.6 | -1.4 | -2.0 | 18.5*
CCN(c1ccccc1)S(=O)(=O)c1ccc(F)cc1C | 23.7* | -0.5 | -8.5 | -1.9 | -2.7 | -2.6 | 50.0*
CC/C(=N\N=C1\SC(C)C(=O)N1Cc1ccco1)c1ccccc1 (configuration not stated) | -0.9 | 0.3 | -1.4 | -1.4 | -1.0 | x | x
CCCOc1ccc(-c2c(C(=O)N/N=C/c3ccc(OC)cc3)nnn2-c2nonc2N)cc1 | 0.9 | 2.8 | 4.8 | 0.5 | 0.7 | x | x
Cc1c(C(=O)N2CCN(CCc3ccccn3)CC2)oc2ccc(Cl)cc12 | x | 5.1 | -4.5 | x | 3.3 | x | x
NC(=S)N/N=C/c1c[nH]c2ccc(OCc3ccccc3)cc12 | x | 7.3 | -14.5 | x | 4.9 | x | x
O=c1cc(C(F)(F)F)[nH]c2c(C(F)(F)F)cccc12 | 14.6* | 14.0 | -18.9 | 5.0 | 15.7 | 29.0* | 12.5*
SMILES | TRPML3 agonist | V1aR counter | OXTR potentiate | zfTRPN1 agonist | OXTR ag | TRPN1 ag 2 | TRPML3 ag conf | others
COc1cc(C(=O)NC(=S)NNC(=O)[C@H]2C[C@@H]2c2ccccc2)cc(OC)c1OC | 13.9* | 10.4 | -16.2 | 11.2 | 27.6* | 25.1* | 32.6* | OXTR ag confirm=12.1;V1R ag counter 3x=19.4
Cc1cc(C)nc(NC(=O)c2c(F)c(F)c(F)c(C(=O)Nc3cc(C)cc(C)n3)c2F)c1 | x | -0.4 | -6.8 | x | -1.3 | x | x
O=C(c1ccccc1)c1nn(-c2ccccc2)c2nnc(Cc3ccccc3)c(=O)n12 | -1.5 | -0.4 | 1.8 | -0.6 | -1.3 | x | x
CC(Sc1ccc(Cl)cc1)C(=O)Nc1ccc(S(=O)(=O)N2CCOCC2)cc1 (configuration not stated) | 6.3 | 13.1 | -22.8 | 9.5 | 28.8* | x | x | OXTR ag confirm=20.6*;V1R ag counter 3x=9.5
O=S(=O)(c1ccc(Cl)cc1Br)N1CCCCC1 | 15.2* | -1.6 | -2.8 | -0.4 | -1.4 | -1.0 | 27.5*
Cc1ccc(N2CCN(S(=O)(=O)N3CCCCC3)CC2)c(C)c1 | 37.3* | 0.8 | -10.6 | 0.1 | 0.8 | 3.7 | 131.6*
O=C(C1=C(O)C(=O)N(CCc2ccccc2)C1c1ccncc1)c1cc2ccccc2o1 (configuration not stated) | -0.7 | 1.0 | -14.2 | -0.6 | 0.7 | x | x
O=C(C/C=N\OCc1ccc([N+](=O)[O-])cc1)Nc1ccccc1 | -0.4 | 3.0 | -6.6 | -1.0 | 2.5 | x | x
Cc1cc(C)cc(OCC(=O)Nc2ccc(-n3cnnn3)cc2)c1 | x | -0.1 | -7.7 | x | -1.2 | x | x
